Experimental data: ChEMBL document CHEMBL1142564, “Lanostane triterpenoids and triterpene glycosides from the fruit body of Fomitopsis pinicola and their inhibitory activity against COX-1 and COX-2” (J Nat Prod, 2005)

What was measured:
[1] = biological target: Prostaglandin G/H synthase 2 (Ovis aries, UniProt P79208); experiment: Inhibition of sheep placental COX2 by liquid scintillation counter
Procedure, shortened: (§1)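 Enzymes used were ram seminal vesicle COX-1 and sheep placenta COX-2 (70% pure), 2 units each, in 0.1 M Tris-HCl pH 7.5 with 1 mM hematin and 2 mM phenol. Sample was preincubated 2 min at 37 °C, then 51.4 µM [1-14C]arachidonic acid was added for 2 min at 37 °C. Extraction used hexane-EtOAc (2:1); PGE2 was measured by radioimmunoassay with scintillation counting. IC50 came from duplicate four-point titration.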

[2] = biological target: T1, Prostaglandin G/H synthase 1 (Ovis aries) (UniProt P05979); experiment: Inhibition of COX1 from ram seminal vesicles at 10 ug/ml by liquid scintillation counter
T1 sequence (whole entry): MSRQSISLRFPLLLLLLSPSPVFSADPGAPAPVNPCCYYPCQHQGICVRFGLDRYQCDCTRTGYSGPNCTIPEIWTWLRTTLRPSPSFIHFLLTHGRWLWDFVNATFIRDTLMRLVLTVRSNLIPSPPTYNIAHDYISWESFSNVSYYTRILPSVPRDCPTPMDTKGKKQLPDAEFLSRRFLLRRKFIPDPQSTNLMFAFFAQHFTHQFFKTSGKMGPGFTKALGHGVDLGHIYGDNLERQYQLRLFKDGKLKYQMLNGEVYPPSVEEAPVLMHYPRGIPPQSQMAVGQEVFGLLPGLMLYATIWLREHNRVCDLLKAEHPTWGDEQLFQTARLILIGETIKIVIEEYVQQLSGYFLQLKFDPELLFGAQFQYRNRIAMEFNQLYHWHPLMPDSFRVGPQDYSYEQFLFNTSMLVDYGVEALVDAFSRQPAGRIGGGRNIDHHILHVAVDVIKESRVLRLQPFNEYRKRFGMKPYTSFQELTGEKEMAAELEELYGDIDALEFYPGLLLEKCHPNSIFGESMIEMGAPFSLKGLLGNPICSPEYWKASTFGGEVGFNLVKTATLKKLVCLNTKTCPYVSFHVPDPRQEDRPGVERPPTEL

[3] = biological target: T2, Prostaglandin G/H synthase 1 (Ovis aries, UniProt P05979); experiment: Inhibition of COX1 from ram seminal vesicles by liquid scintillation counter; procedure, shortened: as §1
T2 sequence (P05979 whole entry): T1 sequence (whole entry)

[4] = Inhibition of sheep placental COX2 by liquid scintillation counter
[5] = test system: Prostaglandin G/H synthase 2 (Ovis aries); experiment: Inhibition of sheep placental COX2 at 10 ug/ml by liquid scintillation counter

Chain of Prostaglandin G/H synthase 2 (P79208 whole entry, looked up): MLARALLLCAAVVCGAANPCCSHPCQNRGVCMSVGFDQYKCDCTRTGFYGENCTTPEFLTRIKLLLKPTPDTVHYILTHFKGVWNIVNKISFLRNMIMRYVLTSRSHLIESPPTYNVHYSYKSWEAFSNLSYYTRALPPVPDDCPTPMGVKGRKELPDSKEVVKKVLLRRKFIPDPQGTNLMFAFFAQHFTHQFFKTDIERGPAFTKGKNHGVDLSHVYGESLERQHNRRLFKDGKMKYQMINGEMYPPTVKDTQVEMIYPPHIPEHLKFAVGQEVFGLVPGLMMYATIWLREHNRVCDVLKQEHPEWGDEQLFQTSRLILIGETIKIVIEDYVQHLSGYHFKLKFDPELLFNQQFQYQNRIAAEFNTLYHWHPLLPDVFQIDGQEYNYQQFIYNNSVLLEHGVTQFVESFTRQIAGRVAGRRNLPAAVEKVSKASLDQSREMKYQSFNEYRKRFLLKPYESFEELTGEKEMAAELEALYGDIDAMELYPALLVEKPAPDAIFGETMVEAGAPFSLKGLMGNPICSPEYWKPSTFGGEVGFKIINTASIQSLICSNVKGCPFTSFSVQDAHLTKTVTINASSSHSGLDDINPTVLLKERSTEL

IC50 [1] [µM]	inhibition [2] [%]	IC50 [3] [µM]	INH [4] [×10⁻⁵ M]	inhibition [5] [%]	Structure (SMILES)
0.15	57.2	–	–	–	CC(=O)O[C@@H]1CC[C@]2(C)C3=C(CC[C@H]2C1(C)C)[C@]1(C)CC[C@H]([C@@H](C/C=C/C(C)(C)O)C(=O)O[C@@H]2OC[C@@H](O)[C@H](O)[C@H]2O)[C@@]1(C)CC3 [FOMITOSIDE E]
1.15	18.1	–	–	–	CC(C)(O)[C@@H](O)CC[C@@H](C(=O)O)[C@H]1CC[C@@]2(C)C3=C(CC[C@]12C)[C@@]1(C)CCC(=O)C(C)(C)[C@@H]1CC3 [FOMITOPINIC ACID A]
2390	–	3330	–	–	C=C(CC[C@@H](C(=O)O[C@@H]1OC[C@@H](O)[C@H](O)[C@H]1O)[C@H]1CC[C@@]2(C)C3=C(CC[C@]12C)[C@@]1(C)CCC(=O)C(C)(C)[C@@H]1CC3)C(C)C [FOMITOSIDE D]
1.13	27.5	–	–	–	CC(=O)O[C@@H]1CC[C@]2(C)C3=C(CC[C@H]2C1(C)C)[C@]1(C)CC[C@H]([C@@H](CCC=C(C)C)C(=O)O[C@@H]2OC[C@@H](O)[C@H](O)[C@H]2O)[C@@]1(C)CC3 [FOMITOSIDE F]
–	21.7	–	1.85	–	C=C(CC[C@@H](C(=O)O[C@@H]1OC[C@@H](O)[C@H](O)[C@H]1O)[C@H]1CC[C@@]2(C)C3=C(CC[C@]12C)[C@@]1(C)CC[C@@H](OC(C)=O)C(C)(C)[C@@H]1CC3)C(C)C
–	–	73.9	–	70.1	COC(=O)CC(C)(O)CC(=O)O[C@@H]1CC[C@]2(C)C3=C(CC[C@H]2C1(C)C)[C@]1(C)CC[C@H]([C@@H](CCC=C(C)C)C(=O)O[C@@H]2OC[C@@H](O)[C@H](O)[C@H]2O)[C@@]1(C)CC3 (some centres undefined) [FOMITOSIDE H]
5110	–	1910	–	–	CC(C)=CCC[C@@H](C(=O)O[C@@H]1OC[C@@H](O)[C@H](O)[C@H]1O)[C@H]1CC[C@@]2(C)C3=C(CC[C@]12C)[C@@]1(C)CCC(=O)C(C)(C)[C@@H]1CC3 [FOMITOSIDE C]
